Measured values from the array DNA melting data of Ke et al. (doi:10.1101/2024.01.08.574731).

Tests used:
[1] = folding enthalpy; higher = less favourable; fluorescence melt of hairpins on a sequencing array, two-state fit; conditions: sodium 0.088 M
Summary of the method: (§1)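 In 50 mM Na-HEPES pH 8.0 containing 25 mM NaCl, hairpins from the library on a sequenced MiSeq flow cell were imaged for Cy3 fluorescence at 2.5 °C steps up to 60 °C, with Cy3 and quencher oligos annealed. After normalisation to pre-quench Cy3 and to control constructs, two-state fits with bootstrapping gave melting temperature and folding enthalpy. Four replicates were combined by inverse-variance weighting, and fitted temperatures were shifted up by 9.35 °C to match UV melts.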

[2] = melting temperature; fluorescence melt of hairpins on a sequencing array, two-state fit, raised by 9.35 °C to match UV melts; conditions: sodium 0.088 M
Summary of the method: as §1

Sequence	folding enthalpy [1] [kcal/mol]	Tm [2] [°C]
CGCATGAAAATGCG (((((....)))))	-24.9	67.6
CGCCCACGGAAACGTGCG (((..(((....))))))	-12.3	37.1
CGCCCCCGGAAACGGGCG (((..(((....))))))	-13.8	54.3
CGCCCGGAAACGGACGCG ((((((....)))..)))	-12.2	50.2
CGCCCGGAAACGGAGGCG ((((((....)))..)))	-32.5	53.8
CGCCCGGAAACGGGGGCG ((((((....)))..)))	-12.5	68.6
CGCCCGGAAACGGTGGCG ((((((....)))..)))	-28.6	54.9
CGCCGCGGAAACGCCGCG (((.(((....))).)))	-14.9	63.6
CGCGAACGGAAACGTGCG (((..(((....))))))	-47.6	49.6
CGCGCGGAAACGCAGGCG ((((((....)))..)))	-28.6	57.2
CGCGCGGAAACGCGAGCG ((((((....)))..)))	-12.1	60.7
CGCGCGGAAACGCTGCG ((((((....))).)))	-26.9	57.1
CGCGCTCGGAAACGAGCG (((..(((....))))))	-7.49	67.6
CGCGGAAAAACAACAACCGCG ((.................))	-25.1	44.5
CGCGGAAAAACAACCGCG ((..............))	-26.4	49.8
CGCGGAAATCTCCGCG ((((((....))))))	-40.2	62.2
CGCGGAAATGTCCGCG ((((((....))))))	-32.5	69.1
CGCGGAACAATCCGCG ((((((....))))))	-37	61.5
CGCGGAACAGTCCGCG ((((((....))))))	-33.1	67.2
CGCGGAACATTCCGCG ((((((....))))))	-35.9	65.3
CGCGGAACCGTCCGCG ((((((....))))))	-31.9	68.4
CGCGGAACGCTCCGCG ((((((....))))))	-28.9	57.4
CGCGGAAGACTCCGCG ((((((....))))))	-41.6	62.8

Sequence	folding enthalpy [1] [kcal/mol]	Tm [2] [°C]
CGCGGAAGAGTCCGCG ((((((....))))))	-36	62.6
CGCGGAAGCGTCCGCG ((((((....))))))	-13.4	53.2
CGCGGACAGTCCGCG ((((((...))))))	-32.6	65.6
CGCGGACCGTCCGCG ((((((...))))))	-29	68.9
CGCGGACGTTTCCGCG ((((((....))))))	-31.9	69.2
CGCGGACTAATCCGCG ((((((....))))))	-38.3	65.9
CGCGGACTCCTCCGCG ((((((....))))))	-37.2	68.9
CGCGGACTGCTCCGCG ((((((....))))))	-39.8	62.4
CGCGGAGCGTCCGCG ((((((...))))))	-7.62	68.1
CGCGGATAGTCCGCG ((((((...))))))	-40.8	63.6
CGCGGATCGCTCCGCG ((((((....))))))	-28.6	69.2
CGCGGATGGCTCCGCG ((((((....))))))	-30.6	68.9
CGCGTCGGAAACGATGCG (((.(((....))).)))	-54.9	62.4
CGCGTTCGGAAACGAGCG (((..(((....))))))	-19.6	48.5
CGCTCCCGGAAACGGGCG (((..(((....))))))	-15.3	42.7
CGCTCGGAAACGAGGCG ((((((....))).)))	-30.6	53.2
CGCTGGAAACAGCG (((((....)))))	-31.2	66.2
CGCTTCGGAAACGACGCG (((.(((....))).)))	-48.8	51.5
CGGAACGGAAACGTCCCG (((.(((....))).)))	-36.3	47.1
CGGAACGGAAACGTGCCG (((.(((....))).)))	-44.3	56
CGGACCGGAAACGGCCG (((.(((....))))))	-28.9	56
CGGACGGAAACGTAGCCG ((((((....)))..)))	-23.6	33.4
CGGACGGAAACGTCCCG ((((((....))).)))	-10.8	50.7

Sequence	folding enthalpy [1] [kcal/mol]	Tm [2] [°C]
CGGACGGAAACGTTGCCG ((((((....)))..)))	-15.7	37.8
CGGATACGGAAACGTCCG (((..(((....))))))	-18.6	40.4
CGGCCCGGAAACGGCCG (((.(((....))))))	-31	63.7
CGGCCGGAAACGGACCCG ((((((....)))..)))	-12.1	38.8
CGGCCGGAAACGGTTCCG ((((((....)))..)))	-21.6	41.1
CGGCGACGGAAACGTCCG (((..(((....))))))	-17.4	38.5
CGGCGCCGGAAACGGCCG (((..(((....))))))	-8.91	54.8
CGGCTACGGAAACGTCCG (((..(((....))))))	-13.3	36.6
CGGCTGCGGAAACGCCCG (((..(((....))))))	-18.5	44.2
CGGGACGGAAACGTCCG (((.(((....))))))	-12.9	57.9
CGGGACGGAAACGTTCCG (((.(((....))).)))	-37.8	59.4
CGGGCGGAAACGCCACCG ((((((....)))..)))	-9.3	42.4
CGGGCGGAAACGCCCCG ((((((....))).)))	-8.53	59.6
CGGGCGGAAACGCGCCG ((((((....))).)))	-16.6	55.5
CGGGGCCGGAAACGGCCG (((..(((....))))))	-4.87	53.8
CGGGTCCGGAAACGGCCG (((..(((....))))))	-14.3	47.5
CGGGTTCGGAAACGACCG (((..(((....))))))	-19.9	39.4
CGGTCACGGAAACGTCCG (((..(((....))))))	-10.3	38.7
CGGTCGGAAACGAAGCCG ((((((....)))..)))	-24.1	38.1
CGGTCGGAAACGATGCCG ((((((....)))..)))	-22.1	38.6
CGGTGACGGAAACGTCCG (((..(((....))))))	-12	44.3
CGGTGCGGAAACGCCCG (((.(((....))))))	-30.8	58
CGGTGGAAACACCG (((((....)))))	-26.1	68

Sequence	folding enthalpy [1] [kcal/mol]	Tm [2] [°C]
CGTAAACGGAAACGTACG (((..(((....))))))	-23.5	34.8
CGTAACGGAAACGTACG (((.(((....))))))	-31	44.3
CGTACCGGAAACGGGACG (((.(((....))).)))	-36.4	64.8
CGTACGCGGAAACGCACG (((..(((....))))))	-13.5	40.7
CGTACGGAAACGTACACG ((((((....)))..)))	-11.5	39.9
CGTACGGAAACGTCTACG ((((((....)))..)))	-14.7	30.7
CGTACGGAAACGTGACG ((((((....))).)))	-25.9	41.1
CGTACGGAAACGTGGACG ((((((....)))..)))	-15.1	35.2
CGTACGGAAACGTTGACG ((((((....)))..)))	-16.5	36.3
CGTAGACGGAAACGTACG (((..(((....))))))	-16.7	36.9
CGTAGCGGAAACGCAACG (((.(((....))).)))	-29.5	53
CGTAGCGGAAACGCGACG (((.(((....))).)))	-31	59.1
CGTAGGAAACTACG (((((....)))))	-21	48.2
CGTATACGGAAACGTACG (((..(((....))))))	-27.7	33
CGTATCCGGAAACGGACG (((..(((....))))))	-13.8	32.5
CGTATCGGAAACGACACG (((.(((....))).)))	-31.2	42.6
CGTATCGGAAACGAGACG (((.(((....))).)))	-35.2	53.3
CGTCCGGAAACGGCGACG ((((((....)))..)))	-13.6	46.7
CGTCCGGAAACGGGACG ((((((....))).)))	-30.4	55.8
CGTCCGGAAACGGGGACG ((((((....)))..)))	-25	48.3
CGTCCGGAAACGGTGACG ((((((....)))..)))	-21.9	41
CGTCGCCGGAAACGGACG (((..(((....))))))	-17.8	47.1
CGTCTTCGGAAACGAACG (((..(((....))))))	-11.3	29.8
